Consider two compounds from ChEMBL document CHEMBL4038332, “Substituted N-Phenyl-5-(2-(phenylamino)thiazol-4-yl)isoxazole-3-carboxamides Are Valuable Antitubercular Candidates that Evade Innate Efflux Machinery” (J Med Chem, 2017).

SMILES strings stand for the structures. In brackets after ≈: the same amount, converted by molar mass.

Type in all cases: functional
In test [1] the test system is Mycobacterium tuberculosis. Briefly: Antimycobacterial activity against patient derived extreme drug resistance Mycobacterium tuberculosis isolate 3 incubated for 7 days by MTT-based broth microdilution assay. The note with it: isolate 3, 168 h. The method in brief: (§1)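 Drug-resistant clinical isolates from Lisbon patients (2008–2009) grown in MB7H9 + 10% OADC at 37 °C to OD600 0.8, diluted to ~10^5 cells/mL; equal volume added to 2-fold serial compound dilutions. Plates sealed, 7 days at 37 °C, then MTT to final 2.5% overnight; MIC = lowest concentration with no colour change; triplicate.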

In test [2] the test system is Mycobacterium tuberculosis. Briefly: Antimycobacterial activity against patient derived INH/RIF resistance Mycobacterium tuberculosis isolate 2 incubated for 7 days by MTT-based broth microdilution assay. The following applies: isolate 2, 168 h. The method in brief: as §1
For test [3], the system named is Mycobacterium tuberculosis. Briefly: Antimycobacterial activity against patient derived INH/RIF resistance Mycobacterium tuberculosis isolate 1 incubated for 7 days by MTT-based broth microdilution assay. The note with it: isolate 1, 168 h. In short, it runs like this: as §1

Broadly, the MIC90 is an inhibitory concentration at the 90% level, which refers to growth in some studies and to a panel of isolates in others. A high value points to lower susceptibility. Consider `Cc1ccc(Nc2nc(-c3cc(C(=O)Nc4ccccc4)no3)cs2)cc1`, for which the results for the MIC90 in test [1], in test [2] and in test [3] were 2 µg/mL (≈ 5.31 µM), 1 µg/mL (≈ 2.66 µM) and 2 µg/mL (≈ 5.31 µM), respectively.

`Cc1ccc(Nc2nc(-c3cc(C(=O)Nc4ccccn4)no3)cs2)cc1`: the MIC90 in test [1] was found to be 2 µg/mL (≈ 5.3 µM); in test [2], 1 µg/mL (≈ 2.65 µM); in test [3], 2 µg/mL (≈ 5.3 µM).
